How the values were obtained:
Canis familiaris [1] = assay: Inotropic activity determined by evaluating the % change in Cardiac out put (CO)at a dose of 300 ug/kg administered intravenously […]; type: functional, Canis lupus familiaris
In short: (§1)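 Mongrel dogs of either sex, 7–15 kg, anesthetized with sodium pentobarbital (30 mg/kg iv), open-chest, intubated and ventilated on room air. Compounds given intravenously. A femoral artery catheter with pressure transducer recorded SBP and DBP. dP/dtmax, right ventricular contractile force, cardiac output and heart rate were also recorded, as % change at each iv dose.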

Canis familiaris [2] = species on record: Canis familiaris; assay: Positive inotropic in the isolated papillary muscle of the dog.; type: functional, Canis lupus familiaris
In short: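 Right ventricular anterior papillary muscle with septum, from mongrel dogs (7–12 kg, pentobarbital 30 mg/kg iv). It was perfused at about 100 mmHg via the septal artery with blood from a heparinized donor dog and paced at 120/min (1 ms pulses, about 1.5× threshold). Isometric tension was recorded. Saline solutions were injected intra-arterially, with amrinone as reference. ED15 (15% rise in developed tension) was taken from log dose-response curves. Results are mean ± SEM (n = 7) or mean ± range (n = 2).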

Canis familiaris [3] = assay: Inotropic activity determined by evaluating the % change in Cardiac out put (CO)at a dose of 1000 ug/kg administered intravenously […]; type: functional, Canis lupus familiaris; in short: as §1
Canis familiaris [4] = assay: Inotropic activity determined by evaluating the maximum rate of rise in left ventricular pressure at a dose of 1000 ug/kg administered intravenously […]; type: functional, Canis lupus familiaris, Muscle tissue; in short: as §1
Canis familiaris [5] = assay: Inotropic activity determined by evaluating the maximum rate of rise in left ventricular pressure at a dose of 300 ug/kg administered intravenously […]; type: functional, Canis lupus familiaris, Muscle tissue; in short: as §1
Canis familiaris [6] = assay: Inotropic activity determined by evaluating the % change in contractile force (CF) of right ventricle at a dose of 1000 ug/kg administered intravenously […]; type: functional, Canis lupus familiaris, Heart right ventricle; in short: as §1
Canis familiaris [7] = assay: Inotropic activity determined by evaluating the % change in contractile force (CF) of right ventricle at a dose of 100 ug/kg administered intravenously […]; type: functional, Canis lupus familiaris, Heart right ventricle; in short: as §1
Canis familiaris [8] = assay: Inotropic activity determined by evaluating the % change in Heart Rate (HR) at a dose of 1000 ug/kg administered intravenously […]; type: functional, Canis lupus familiaris; in short: as §1
Canis familiaris [9] = assay: Inotropic activity determined by evaluating the % change in Diastolic Blood Pressure (DBP) at a dose of 300 ug/kg administered intravenously […]; type: functional, Canis lupus familiaris; in short: as §1
Canis familiaris [10] = assay: Inotropic activity determined by evaluating the % change in contractile force (CF) of right ventricle at a dose of 300 ug/kg administered intravenously […]; type: functional, Canis lupus familiaris, Heart right ventricle; in short: as §1
Canis familiaris [11] = assay: Inotropic activity determined by evaluating the % change in Systolic Blood Pressure (SBP) at a dose of 300 ug/kg administered intravenously […]; type: functional, Canis lupus familiaris, Muscle tissue; in short: as §1
Canis familiaris [12] = species on record: Canis familiaris; assay: Positive inotropic activity determined in the […](that produced 30% increase in dose- response curves [dP/dt(max)]); type: functional; settings: Canis lupus familiaris
In short: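 In the anesthetized open-chest dog (mongrel, 7–15 kg, pentobarbital 30 mg/kg iv, ventilated on room air), compounds were given intravenously and LV dP/dtmax was recorded. The dose giving a 30% rise in dP/dtmax was read from the dose-response curves. Results are mean ± SEM (n = 3) or mean ± range (n = 2).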

Canis familiaris [13] = assay: Inotropic activity determined by evaluating the % change in Heart Rate (HR) at a dose of 100 ug/kg administered intravenously […]; type: functional, Canis lupus familiaris; in short: as §1
Canis familiaris [14] = assay: Inotropic activity determined by evaluating the % change in Diastolic Blood Pressure (DBP) at a dose of 100 ug/kg administered intravenously […]; type: functional, Canis lupus familiaris; in short: as §1
Canis familiaris [15] = assay: Inotropic activity determined by evaluating the maximum rate of rise in left ventricular pressure at a dose of 100 ug/kg administered intravenously […]; type: functional, Canis lupus familiaris, Muscle tissue; in short: as §1
Canis familiaris [16] = assay: Inotropic activity determined by evaluating the % change in Systolic Blood Pressure (SBP) at a dose of 100 ug/kg administered intravenously […]; type: functional, Canis lupus familiaris, Muscle tissue; in short: as §1
Canis familiaris [17] = assay: Inotropic activity determined by evaluating the % change in Systolic Blood Pressure (SBP) at a dose of 1000 ug/kg administered intravenously […]; type: functional, Canis lupus familiaris, Muscle tissue; in short: as §1
Canis familiaris [18] = assay: Inotropic activity determined by evaluating the % change in Diastolic Blood Pressure (DBP) at a dose of 1000 ug/kg administered intravenously […]; type: functional, Canis lupus familiaris; in short: as §1
Canis familiaris [19] = assay: Inotropic activity determined by evaluating the % change in Heart Rate (HR) at a dose of 300 ug/kg administered intravenously […]; type: functional, Canis lupus familiaris, Muscle tissue; in short: as §1
Canis familiaris [20] = assay: Inotropic activity determined by evaluating the % change in Cardiac out put (CO)at a dose of 100 ug/kg administered intravenously […]; type: functional, Canis lupus familiaris; in short: as §1
Canis familiaris [21] = assay: 0 Inotropic activity determined by evaluating the % change in Systolic Blood Pressure (SBP) at a dose of 1000 ug/kg administered intravenously […]; type: functional, Canis lupus familiaris; in short: as §1

Structure (SMILES)	Change of CO (Canis familiaris [1])	ED15 (Canis familiaris [2])	Change of CO (Canis familiaris [3])	dP/dt (Canis familiaris [4])	dP/dt (Canis familiaris [5])	Change of CF (Canis familiaris [6])	Change of HR (Canis familiaris [8])	Change of DBP (Canis familiaris [9])	Change of CF (Canis familiaris [10])	Change of SBP (Canis familiaris [11])	ED30 (Canis familiaris [12])	Change of DBP (Canis familiaris [18])	Change of HR (Canis familiaris [19])	other results
Nc1cc(-c2ccncc2)c[nH]c1=O [INAMRINONE]	15.6%	200 µg	36.5%	54.8%	22.3%	79.7%	8.1%	-4.1%	22.4%	-2.7%	0.472 mg/kg	-14.1%	3.8%	Change of CF (Canis familiaris [7]): 6.5%; Change of HR (Canis familiaris [13]): 1.2%; Change of DBP (Canis familiaris [14]): -4.7%; dP/dt (Canis familiaris [15]): 6.7%; Change of SBP (Canis familiaris [16]): -5%; Change of SBP (Canis familiaris [17]): -5.5%; Change of CO (Canis familiaris [20]): 1.9%
Cc1cc(O)nnc1-c1ccc(Nc2ccncc2)cc1.Cl	9.6%	165 µg	7.6%	6.2%	-2.2%	10.5%	5.8%	-0.3%	-1.1%	0.5%	> 1 mg/kg	1.4%	-1.3%	Change of SBP (Canis familiaris [21]): 1.9%

Source: ChEMBL document CHEMBL1123853, “A novel class of cardiotonics. Synthesis and pharmacological properties of [4-(substituted-amino)phenyl]pyridazinones and related derivatives” (1987)
